# sPLA2-III inh – Blocks human group III sPLA2 activity | QFRET BODIPY PC-A2 liposome hydrolysis, fluorescence | inhibition, % at 12.2 µM | 0.56% of 370,000 active | AID 743126;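 active means inhibition above mean plus 3 SD of compounds lying within the high and low control bounds, cut at about 19% in these data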;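 further: 0% = median of test compound wells and 100% = no enzyme DMSO wells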
# Tb MetRS inh – blocks T. brucei methionyl-tRNA synthetase activity | purified T. brucei MetRS, ATP depletion, Kinase-Glo luminescence | inhibition, % at 11.9 µM | 0.4% of 360,000 active;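 active means inhibition above a per-plate cutoff of the control wells' mean inhibition plus 3 SD, cut at about 5.5% in these data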;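 further: 0% = DMSO wells median and 100% = median of wells with control inhibitor compound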
#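 Material: T. brucei methionyl-tRNA synthetase, purified; reagent: substrates ATP, L-methionine and bulk Escherichia coli tRNA; dosing: 11.9 µM single point; timing: 15 min plus 2 h at 25 °C; detection: luminescence of leftover ATP; evaluation: % inhibition; control set: DMSO-only wells as low control; replicates: singlicate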
# PLC-beta3 inh – inhibitors of human phospholipase C beta3; AID 720704; 0.18% of 370,000 active; inhibition, % at 12.2 µM; Purified PLC-beta3, fluorogenic substrate, fluorescence; in the data active means inhibition above about 11%;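 further: 0% = median of compound wells on plate and 100% = full blocker control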
# PLCg1 inh – inhibitors of human phospholipase C gamma1 | P19174 | purified PLC-gamma1, fluorogenic substrate, fluorescence | 0.84% of 370,000 active | AID 720700 | inhibition, % at 12.2 µM
# PLCg1 ctr – PLC-gamma1 inhibition, counter-screen for PLC-beta3 hits | shares compounds with PLCg1 inh | purified PLC-gamma1, fluorogenic substrate, fluorescence | inhibition, % at 12.3 µM | 3.1% of 3,300 active
# PLCbeta3 conf – human PLC-beta3 inhibition, confirmation. shares compounds with PLCg1 inh. purified PLC-beta3, fluorogenic substrate fluorescence. inhibition, % at 12.3 µM. 1% of 3,300 active. AID 743261; in the data active means inhibition above about 11%
# Active calls of the source: *; · = not tested or not shown. Compounds with a hit are over-represented: about 1.9% of the library has one in this group of screens. Unless noted, no stated cut-off is given here; in the data, active means inhibition above about 9.5%; inactive means the rest.
SMILES,sPLA2-III inh,Tb MetRS inh,PLC-beta3 inh,PLCg1 inh,PLCg1 ctr,PLCbeta3 conf
COc1ccc(N2CCN(C(c3cccs3)C(C)NC(=O)c3ccco3)CC2)cc1 (stereo not given),9,0,4,-1,·,·
Nc1nc(Nc2ccccc2)nc(NCc2ccco2)c1[N+](=O)[O-],-14,0,6,7,·,·
CC(=O)c1c(C)[nH]c(C(=O)Nc2cccc(C#N)c2)c1C,-2,0,-3,9.8*,-16,-15
CC(=O)c1cc(-c2ccccc2)n(CC(=O)NCc2ccc(Cl)cc2)c1C,-2,·,2,-3,·,·
CN1CCCCC(NC(=O)c2ccc(C#N)cc2)C1=O (stereo not given),2,·,3,-1,·,·
C[C@H](O)[C@@H]1CN2CCc3ccc(N4CCOCC4)cc3[C@@H]2C[C@@H]1N(C)C(=O)c1ccccc1F,-2,·,-15,-11,·,·
Cc1cc(C)cc(NC(=O)OC2CC3CC2[C@H]2CCCCN2[C@H]3C)c1 (stereo not given in full),4,·,-5,6,·,·
CSc1cccc(NC(=O)CN(c2cccc(C)c2)S(C)(=O)=O)c1,-21,-1,1,11*,-6,-1
COC(=O)C1=C(C)N(Cc2cccc(C(F)(F)F)c2)C(=NCc2ccc(C(F)(F)F)cc2)NC1c1cccc(F)c1 (stereo not given),-8,·,14*,8,-6,-4
O=C(NC1CCCCN(Cc2ccc(OC(F)(F)F)cc2)C1=O)c1ccc2ccccc2c1 (stereo not given),-9,·,-3,-2,·,·
CCCCCC(=O)Nc1ccc(Cl)cn1,0,-2,4,5,·,·
CC(=O)Nc1ccc2nc(SCC(=O)NCCOc3ccccc3)sc2c1,-1,0,-1,7,·,·
CCOc1ccccc1OCCCC(=O)Nc1nc2ccccc2[nH]1,-1,0,13*,5,-6,-4
Cc1cc(C(=O)Nc2ccccc2N2CCCCC2)no1,10,0,8,9.8*,-5,-21
CCn1c(SCC(=O)NNC(=S)Nc2ccc(C)cc2)nnc1-c1ccc(Cl)cc1,16,0,-2,1,·,·
c1ccc(Cc2cnc(N3CCN(Cc4ccc5c(c4)OCCO5)CC3)nc2)cc1,-5,·,4,9.8*,-5,-6
COc1ccc(NC(=O)COC(=O)CCCOc2ccc(Cl)cc2Cl)cc1Cl,-7,1,1,1,·,·
Cc1cccc(N(C)C(=O)C2CCCN2S(=O)(=O)c2cccc3nsnc23)c1 (stereo not given),4,-1,10,10*,-5,0
COc1ccc2ccccc2c1/C=N/NC(=O)c1cccc(Br)c1,0,0,-9,1,·,·
O=C1C=C(NCc2ccc(Cl)cc2)CC(c2ccco2)C1 (stereo not given),1,0,0,11*,-10,-6
O=C(c1cccs1)N1CCN(C(=O)c2cn(-c3ccccc3)nc2-c2ccccc2)CC1,-17,0,12*,1,-4,-1
O=C(NCc1ccccc1)OCCN1C(=O)CCC12CCC(c1ccc(Cl)cc1)CC2 (stereo not given),-13,·,0,1,·,·
CC1=C(C(=O)OCc2ccc([N+](=O)[O-])cc2)N2C(=O)C(NC(=O)Cc3ccccc3)C2SC1 (stereo not given),-3,0,2,24*,24*,1
CC(C)CN1C(=O)[C@@]2(CC(=O)N(C)C2c2ccccc2)c2cc(-n3cc(CN(C)C)nn3)ccc21 (stereo not given in full),11,·,-5,-2,·,·
CN(C)S(=O)(=O)NC(c1ccccc1)c1ccccc1,0,0,7,12*,-4,1
CCSc1cc(N2CCCC2)nc(-c2ccc(F)cc2)n1,10,-2,11*,9,-6,-4
Cc1ccnc(NS(=O)(=O)c2cccc3nsnc23)c1,12,-1,2,9.9*,-6,-2

# Screening data from PubChem BioAssay.
